How the values were obtained:
[1] = target: T1, Membrane-associated tyrosine- and threonine-specific cdc2-inhibitory kinase (Homo sapiens) (UniProt Q99640); experiment: Inhibition of PKMYT1 at 1 uM
T1 sequence (whole entry): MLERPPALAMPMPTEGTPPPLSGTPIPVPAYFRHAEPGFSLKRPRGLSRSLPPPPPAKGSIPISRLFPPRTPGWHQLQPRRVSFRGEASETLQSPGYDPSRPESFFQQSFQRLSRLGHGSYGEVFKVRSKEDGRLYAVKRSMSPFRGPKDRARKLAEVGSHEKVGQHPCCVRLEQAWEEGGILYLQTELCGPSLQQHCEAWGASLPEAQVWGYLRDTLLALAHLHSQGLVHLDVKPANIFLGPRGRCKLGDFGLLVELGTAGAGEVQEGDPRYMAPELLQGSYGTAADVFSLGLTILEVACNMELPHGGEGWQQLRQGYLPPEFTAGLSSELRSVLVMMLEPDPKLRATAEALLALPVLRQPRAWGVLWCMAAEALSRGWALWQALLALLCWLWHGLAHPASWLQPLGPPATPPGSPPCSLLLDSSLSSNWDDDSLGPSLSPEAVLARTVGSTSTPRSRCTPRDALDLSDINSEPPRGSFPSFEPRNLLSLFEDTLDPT

[2] = target: Cyclin-dependent kinase 18 (Homo sapiens) (UniProt Q07002); experiment: Inhibition of PCTK3 at 1 uM
[3] = target: Serine/threonine-protein kinase 33 (Homo sapiens) (UniProt Q9BYT3); experiment: Inhibition of STK33 at 1 uM
[4] = target: Tyrosine-protein kinase Fer (Homo sapiens) (UniProt P16591); experiment: Inhibition of FER at 1 uM
Method in brief: (§1)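 Single-concentration screen using Ambit Bioscience KINOMEscan technology across a panel of 250–400 kinases. Per-kinase inhibition from this screen was summarized as S(90), the fraction of kinases inhibited by more than 90%.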

[5] = target: Calcium/calmodulin-dependent protein kinase type 1 (Homo sapiens) (UniProt Q14012); experiment: Inhibition of CAMK1 at 1 uM
Method in brief: (§2)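 Ambit KINOMEscan screen at a single concentration across a 250–400 kinase panel, recorded as percent inhibition. Selectivity was expressed as S(90), the fraction of kinases inhibited >90%.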

[6] = target: Serine/threonine-protein kinase PAK 5 (Homo sapiens) (UniProt Q9P286); experiment: Inhibition of PAK7 at 1 uM
[7] = target: Tyrosine-protein kinase JAK1 (Homo sapiens) (UniProt P23458); experiment: Inhibition of JAK1 JH2 pseudokinase domain at 1 uM
Method in brief: (§3)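 Single-concentration screen on the Ambit KINOMEscan platform, run against a panel of 250–400 kinases. Per-kinase inhibition was also summarized as S(90), the fraction of kinases inhibited by more than 90%.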

[8] = test system: Proto-oncogene tyrosine-protein kinase receptor Ret (Homo sapiens), P07949 [M918T]; experiment: Inhibition of RET M918T mutant at 1 uM
[9] = target: Interferon-induced, double-stranded RNA-activated protein kinase (Homo sapiens) (UniProt P19525); experiment: Inhibition of PRKR at 1 uM
[10] = target: Epidermal growth factor receptor (Homo sapiens) (UniProt P04626+P00533+Q15303+P21860); experiment: Inhibition of EGFR S752-I759del mutant at 1 uM; assay type: protein assay; method in brief: as §1
[11] = target: Serine/threonine-protein kinase PAK 6 (Homo sapiens) (UniProt Q9NQU5); experiment: Inhibition of PAK6 at 1 uM
[12] = target: T2, Tyrosine-protein kinase Tec (Homo sapiens) (UniProt P42680); experiment: Inhibition of TEC at 1 uM
T2 sequence (whole entry): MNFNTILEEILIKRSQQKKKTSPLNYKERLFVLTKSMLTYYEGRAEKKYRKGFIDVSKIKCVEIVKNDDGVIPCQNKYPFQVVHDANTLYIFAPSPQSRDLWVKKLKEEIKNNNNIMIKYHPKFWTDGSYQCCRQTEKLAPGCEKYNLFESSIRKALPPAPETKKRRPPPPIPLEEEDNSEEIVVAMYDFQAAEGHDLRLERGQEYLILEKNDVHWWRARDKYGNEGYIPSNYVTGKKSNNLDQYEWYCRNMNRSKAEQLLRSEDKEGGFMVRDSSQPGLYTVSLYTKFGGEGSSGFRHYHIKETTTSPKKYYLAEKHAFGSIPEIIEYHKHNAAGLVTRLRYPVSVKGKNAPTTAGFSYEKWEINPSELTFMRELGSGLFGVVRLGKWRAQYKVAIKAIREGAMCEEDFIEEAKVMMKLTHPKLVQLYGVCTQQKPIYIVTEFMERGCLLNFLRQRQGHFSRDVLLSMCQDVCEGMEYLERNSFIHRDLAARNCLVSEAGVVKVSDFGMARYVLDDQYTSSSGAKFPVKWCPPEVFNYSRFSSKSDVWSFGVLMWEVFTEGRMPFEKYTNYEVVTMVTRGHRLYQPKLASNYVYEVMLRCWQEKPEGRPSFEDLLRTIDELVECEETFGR

[13] = target: Activin receptor type-2A (Homo sapiens) (UniProt P27037); experiment: Inhibition of ACVR2A at 1 uM; method in brief: as §2
[14] = target: Cyclin-dependent kinase 8 (Homo sapiens) (UniProt P49336); experiment: Inhibition of CDK8 at 1 uM
[15] = target: Macrophage colony-stimulating factor 1 receptor (Homo sapiens) (UniProt P07333); experiment: Inhibition of CSF1R at 1 uM; method in brief: as §1
[16] = target: Receptor tyrosine-protein kinase erbB-4 (Homo sapiens) (UniProt Q15303); experiment: Inhibition of ERBB4 at 1 uM; method in brief: as §1
[17] = target: Ribosomal protein S6 kinase alpha-1 (Homo sapiens) (UniProt Q15418); experiment: Inhibition of RPS6KA1 N-terminal domain1 at 1 uM
[18] = target: T3, Mitogen-activated protein kinase 12 (Homo sapiens) (UniProt P53778); experiment: Inhibition of p38-gamma at 1 uM
T3 sequence (whole entry): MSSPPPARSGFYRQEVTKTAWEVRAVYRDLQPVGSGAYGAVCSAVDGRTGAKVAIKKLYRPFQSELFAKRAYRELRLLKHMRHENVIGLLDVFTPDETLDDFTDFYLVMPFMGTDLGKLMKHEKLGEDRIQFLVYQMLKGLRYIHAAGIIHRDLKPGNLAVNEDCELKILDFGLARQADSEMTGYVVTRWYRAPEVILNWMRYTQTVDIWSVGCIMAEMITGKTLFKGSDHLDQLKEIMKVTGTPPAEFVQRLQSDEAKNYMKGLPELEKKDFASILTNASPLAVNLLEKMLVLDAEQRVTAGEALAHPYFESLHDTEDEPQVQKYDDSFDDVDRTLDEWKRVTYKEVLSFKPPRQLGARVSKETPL

[19] = target: Calcium/calmodulin-dependent protein kinase type II subunit beta (Homo sapiens) (UniProt Q13554); experiment: Inhibition of CAMK2B at 1 uM; method in brief: as §2
[20] = target: Ephrin type-A receptor 5 (Homo sapiens) (UniProt P54756); experiment: Inhibition of EPHA5 at 1 uM; method in brief: as §1
[21] = target: Mast/stem cell growth factor receptor Kit (Homo sapiens) (UniProt P10721); experiment: Inhibition of KIT at 1 uM; method in brief: as §3

Sequence of Cyclin-dependent kinase 8 (Homo sapiens) (P49336 whole entry): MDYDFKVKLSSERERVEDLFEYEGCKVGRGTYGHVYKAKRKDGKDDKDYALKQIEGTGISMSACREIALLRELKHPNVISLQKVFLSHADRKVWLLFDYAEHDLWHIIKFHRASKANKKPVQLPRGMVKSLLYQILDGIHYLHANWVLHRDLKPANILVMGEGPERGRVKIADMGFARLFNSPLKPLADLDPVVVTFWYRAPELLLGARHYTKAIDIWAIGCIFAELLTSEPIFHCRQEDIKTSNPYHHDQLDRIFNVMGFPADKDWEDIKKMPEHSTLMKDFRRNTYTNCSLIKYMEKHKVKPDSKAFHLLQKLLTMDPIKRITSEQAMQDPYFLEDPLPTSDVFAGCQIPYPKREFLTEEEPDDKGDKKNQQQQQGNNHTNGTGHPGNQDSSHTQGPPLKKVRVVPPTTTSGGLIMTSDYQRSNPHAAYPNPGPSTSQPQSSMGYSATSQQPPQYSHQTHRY
Sequence of Proto-oncogene tyrosine-protein kinase receptor Ret (Homo sapiens), P07949 [M918T] (P07949 whole entry M918T): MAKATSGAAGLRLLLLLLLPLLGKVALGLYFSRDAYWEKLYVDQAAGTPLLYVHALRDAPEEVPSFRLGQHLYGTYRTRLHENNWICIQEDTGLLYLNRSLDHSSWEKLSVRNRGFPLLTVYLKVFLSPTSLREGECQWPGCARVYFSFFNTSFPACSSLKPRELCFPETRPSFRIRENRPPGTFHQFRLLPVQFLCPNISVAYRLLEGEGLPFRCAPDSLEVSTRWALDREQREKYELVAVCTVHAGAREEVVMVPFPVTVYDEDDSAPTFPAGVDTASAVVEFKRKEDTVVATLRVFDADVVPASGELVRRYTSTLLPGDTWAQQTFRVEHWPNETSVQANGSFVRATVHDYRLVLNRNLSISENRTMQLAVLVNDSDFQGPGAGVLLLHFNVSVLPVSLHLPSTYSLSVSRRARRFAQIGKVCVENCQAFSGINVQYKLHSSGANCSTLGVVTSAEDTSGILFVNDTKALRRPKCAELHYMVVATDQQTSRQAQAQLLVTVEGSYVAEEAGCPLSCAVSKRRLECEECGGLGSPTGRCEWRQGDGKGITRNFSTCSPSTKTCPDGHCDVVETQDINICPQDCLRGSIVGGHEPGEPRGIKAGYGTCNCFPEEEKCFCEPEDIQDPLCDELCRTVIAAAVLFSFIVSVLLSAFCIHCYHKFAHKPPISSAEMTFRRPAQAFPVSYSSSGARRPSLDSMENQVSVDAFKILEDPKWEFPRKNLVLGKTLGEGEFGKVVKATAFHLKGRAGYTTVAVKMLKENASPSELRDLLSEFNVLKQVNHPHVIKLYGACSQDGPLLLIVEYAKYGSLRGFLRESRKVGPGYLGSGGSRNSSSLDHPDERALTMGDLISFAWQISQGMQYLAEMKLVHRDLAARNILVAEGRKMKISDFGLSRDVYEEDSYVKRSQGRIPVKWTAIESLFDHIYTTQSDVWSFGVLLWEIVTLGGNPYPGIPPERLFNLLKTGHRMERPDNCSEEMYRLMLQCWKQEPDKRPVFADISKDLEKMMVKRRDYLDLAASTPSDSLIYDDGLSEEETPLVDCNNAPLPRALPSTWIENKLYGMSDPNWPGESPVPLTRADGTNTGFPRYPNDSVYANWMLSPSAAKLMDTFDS
Sequence of Serine/threonine-protein kinase PAK 5 (Homo sapiens) (Q9P286 whole entry, looked up, the tested form may be a part): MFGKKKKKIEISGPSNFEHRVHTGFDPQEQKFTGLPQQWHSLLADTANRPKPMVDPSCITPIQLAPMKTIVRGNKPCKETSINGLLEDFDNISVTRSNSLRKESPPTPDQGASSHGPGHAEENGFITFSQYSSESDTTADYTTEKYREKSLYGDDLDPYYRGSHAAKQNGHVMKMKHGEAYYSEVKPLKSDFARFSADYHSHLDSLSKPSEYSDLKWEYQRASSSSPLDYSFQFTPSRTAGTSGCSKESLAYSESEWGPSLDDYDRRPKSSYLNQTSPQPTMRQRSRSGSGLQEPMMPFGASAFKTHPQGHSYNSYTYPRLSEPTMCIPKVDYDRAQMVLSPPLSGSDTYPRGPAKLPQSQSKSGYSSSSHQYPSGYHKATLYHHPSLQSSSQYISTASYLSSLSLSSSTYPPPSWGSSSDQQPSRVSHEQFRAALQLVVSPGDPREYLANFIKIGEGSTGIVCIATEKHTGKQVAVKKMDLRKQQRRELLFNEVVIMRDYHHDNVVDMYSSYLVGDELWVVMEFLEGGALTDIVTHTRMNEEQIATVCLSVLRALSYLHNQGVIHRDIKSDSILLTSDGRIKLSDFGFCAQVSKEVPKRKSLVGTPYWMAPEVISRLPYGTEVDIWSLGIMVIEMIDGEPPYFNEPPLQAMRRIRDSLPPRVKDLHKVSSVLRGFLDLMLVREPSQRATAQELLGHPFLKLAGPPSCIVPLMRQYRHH
Sequence of Macrophage colony-stimulating factor 1 receptor (Homo sapiens) (P07333 whole entry): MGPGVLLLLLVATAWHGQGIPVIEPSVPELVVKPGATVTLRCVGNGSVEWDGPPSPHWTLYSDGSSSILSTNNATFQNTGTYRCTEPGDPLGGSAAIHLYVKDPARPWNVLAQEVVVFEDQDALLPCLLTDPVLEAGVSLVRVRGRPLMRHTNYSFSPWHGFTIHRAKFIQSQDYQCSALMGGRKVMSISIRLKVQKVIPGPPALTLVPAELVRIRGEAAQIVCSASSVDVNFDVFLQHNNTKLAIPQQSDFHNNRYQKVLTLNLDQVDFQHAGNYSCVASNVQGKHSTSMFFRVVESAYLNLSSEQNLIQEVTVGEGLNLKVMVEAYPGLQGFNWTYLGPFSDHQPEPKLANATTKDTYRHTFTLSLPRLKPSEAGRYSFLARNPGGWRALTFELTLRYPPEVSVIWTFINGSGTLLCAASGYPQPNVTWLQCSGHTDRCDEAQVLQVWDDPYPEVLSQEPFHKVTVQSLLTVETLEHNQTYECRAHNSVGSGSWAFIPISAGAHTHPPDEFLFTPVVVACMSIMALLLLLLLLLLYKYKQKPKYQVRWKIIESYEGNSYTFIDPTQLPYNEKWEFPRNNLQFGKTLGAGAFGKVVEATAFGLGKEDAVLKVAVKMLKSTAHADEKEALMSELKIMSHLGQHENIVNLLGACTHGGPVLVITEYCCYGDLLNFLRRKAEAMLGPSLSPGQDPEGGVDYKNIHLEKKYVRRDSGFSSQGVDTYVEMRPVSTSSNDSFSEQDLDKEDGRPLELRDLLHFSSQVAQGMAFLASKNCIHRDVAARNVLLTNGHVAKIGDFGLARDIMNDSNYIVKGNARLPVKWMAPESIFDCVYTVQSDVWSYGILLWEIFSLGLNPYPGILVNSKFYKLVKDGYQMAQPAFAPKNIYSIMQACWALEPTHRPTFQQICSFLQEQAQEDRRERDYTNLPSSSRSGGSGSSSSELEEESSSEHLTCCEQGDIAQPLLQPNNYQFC
Sequence of Ephrin type-A receptor 5 (Homo sapiens) (P54756 whole entry): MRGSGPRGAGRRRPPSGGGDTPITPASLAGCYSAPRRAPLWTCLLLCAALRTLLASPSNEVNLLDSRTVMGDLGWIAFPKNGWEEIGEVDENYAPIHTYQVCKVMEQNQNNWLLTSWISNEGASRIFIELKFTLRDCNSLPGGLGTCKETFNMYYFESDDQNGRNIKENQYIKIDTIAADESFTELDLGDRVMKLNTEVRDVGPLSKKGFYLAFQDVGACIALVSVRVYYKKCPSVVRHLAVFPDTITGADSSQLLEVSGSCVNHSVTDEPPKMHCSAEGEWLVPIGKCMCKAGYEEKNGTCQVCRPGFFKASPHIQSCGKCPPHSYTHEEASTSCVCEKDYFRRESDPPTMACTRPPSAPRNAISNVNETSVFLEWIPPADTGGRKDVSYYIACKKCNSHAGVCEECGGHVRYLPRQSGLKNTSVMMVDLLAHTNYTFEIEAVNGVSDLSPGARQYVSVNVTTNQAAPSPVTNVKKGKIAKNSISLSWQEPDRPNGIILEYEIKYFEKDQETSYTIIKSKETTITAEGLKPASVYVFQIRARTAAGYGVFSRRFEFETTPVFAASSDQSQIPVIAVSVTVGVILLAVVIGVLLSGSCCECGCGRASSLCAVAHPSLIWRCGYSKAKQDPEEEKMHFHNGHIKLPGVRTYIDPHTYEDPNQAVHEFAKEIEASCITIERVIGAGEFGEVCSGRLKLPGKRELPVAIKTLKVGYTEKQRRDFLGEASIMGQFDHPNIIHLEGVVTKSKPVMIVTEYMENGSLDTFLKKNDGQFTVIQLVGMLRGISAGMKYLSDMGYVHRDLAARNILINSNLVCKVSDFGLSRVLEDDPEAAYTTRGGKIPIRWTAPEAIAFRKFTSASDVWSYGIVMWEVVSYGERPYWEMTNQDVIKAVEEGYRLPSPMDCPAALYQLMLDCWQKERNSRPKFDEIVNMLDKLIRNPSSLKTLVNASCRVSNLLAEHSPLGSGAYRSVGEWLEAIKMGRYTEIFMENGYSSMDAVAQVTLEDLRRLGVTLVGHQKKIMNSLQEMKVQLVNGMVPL
Sequence of Serine/threonine-protein kinase PAK 6 (Homo sapiens) (Q9NQU5 whole entry, looked up): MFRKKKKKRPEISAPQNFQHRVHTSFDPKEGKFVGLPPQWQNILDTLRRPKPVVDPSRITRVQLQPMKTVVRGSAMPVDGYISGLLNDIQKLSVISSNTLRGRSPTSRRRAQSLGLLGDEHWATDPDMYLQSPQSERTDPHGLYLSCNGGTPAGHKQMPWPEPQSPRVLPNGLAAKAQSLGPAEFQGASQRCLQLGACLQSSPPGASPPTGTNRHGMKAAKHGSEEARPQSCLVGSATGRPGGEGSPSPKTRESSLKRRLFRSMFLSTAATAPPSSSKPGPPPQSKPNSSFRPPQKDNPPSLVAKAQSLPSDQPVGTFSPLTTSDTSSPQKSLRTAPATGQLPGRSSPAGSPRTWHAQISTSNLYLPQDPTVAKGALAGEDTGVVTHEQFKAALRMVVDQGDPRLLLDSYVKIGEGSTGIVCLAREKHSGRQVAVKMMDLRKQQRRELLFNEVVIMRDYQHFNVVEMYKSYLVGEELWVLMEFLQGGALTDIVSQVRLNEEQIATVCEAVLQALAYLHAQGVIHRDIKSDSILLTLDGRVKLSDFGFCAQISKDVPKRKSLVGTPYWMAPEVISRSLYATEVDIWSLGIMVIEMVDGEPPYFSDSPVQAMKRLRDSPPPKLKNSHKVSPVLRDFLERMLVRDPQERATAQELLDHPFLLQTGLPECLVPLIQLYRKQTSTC

inhibition [1]: < 50%
inhibition [2]: < 50%
inhibition [3]: < 50%
inhibition [4]: < 50%
inhibition [5]: < 50%
inhibition [6]: < 50%
inhibition [7]: < 50%
inhibition [8]: < 50%
inhibition [9]: < 50%
inhibition [10]: < 50%
inhibition [11]: < 50%
inhibition [12]: < 50%
inhibition [13]: < 50%
inhibition [14]: < 50%
inhibition [15]: < 50%
inhibition [16]: < 50%
inhibition [17]: < 50%
inhibition [18]: < 50%
inhibition [19]: < 50%
inhibition [20]: < 50%
inhibition [21]: 56.5%
Structure (SMILES): CN1CCN(c2ccc(-c3cnc4c(c3)N(Cc3cc(F)ccc3F)CCN4)cn2)CC1
